# Reference: ChEMBL document CHEMBL3414428, “Bond-based bilinear indices for computational discovery of novel trypanosomicidal drug-like compounds through virtual screening” (Eur J Med Chem, 2015)
# Experiments:
# [1] = Selectivity ratio of IC50 for mouse J774 cells to IC50 for epimastigote stage of Trypanosoma cruzi CL-B5; type: ADME, cell-based; conditions: J774 cells versus Trypanosoma cruzi CL-B5 epimastigotes, read-out: Ratio IC50
# Trypanosoma cruzi = test: Trypanosomicidal activity against epimastigote stage of Trypanosoma cruzi CL-B5 after 72 hrs by beta-galactosidase reporter gene assay; type: functional, organism-based; conditions: CL-B5, 72 h
# How it was run: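 Epimastigotes from cultures not yet in stationary phase, seeded at 2 x 10^5/mL with drugs at 28 °C for 72 h. CPRG then added (200 µM final) for 6 h at 37 °C and absorbance read at 595 nm. Each concentration tested in triplicate, two independent experiments; IC50 and AE% calculated.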
# J774 = test: Cytotoxicity against mouse J774 cells assessed as cell viability after 48 hrs by resazurin assay; type: cell-based; conditions: J774, 48 h
# How it was run: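 J774 macrophages grown in RPMI 1640 with 10% heat-inactivated FBS, penicillin and streptomycin at 37 °C, 5% CO2, and harvested pre-confluence with trypsin. Seeded at 5x10^4 cells/well and left to attach 24 h. Exposed to a range of drug concentrations for 48 h. Resazurin solution (2 mM stock, in PBS pH 7) added for 3 h. Absorbance read at 490 and 595 nm with background subtracted. Triplicates; %C and IC50 calculated.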
Compound,selectivity ratio [1],IC50 (Trypanosoma cruzi) [µM],IC50 (J774) [µM]
Oc1ccc(CCc2ccccc2)cc1,3.3,123,407
COc1ccc(OC)c(CCc2ccccc2)c1,5.5,46.5,> 256
COc1ccc(OC)c(C(=O)O)c1,–,> 256,> 256
COc1ccc(OC)c(CO)c1,–,> 256,> 256
C=Cc1cc(OC)ccc1OC,–,> 256,> 256
O=C(O)c1cc(O)ccc1O [GENTISIC ACID],–,> 256,> 256
Oc1ccc(O)cc1 [HYDROQUINONE],6.3,19.5,123
Oc1ccc(CCc2cccc(O)c2)cc1 [LUNULARIN],3.4,152,> 512
"COC(=O)c1cc(O)ccc1O [METHYL 2,5-DIHYDROXYBENZOATE]",2.6,98,> 256
"COC(=O)c1cc(O)cc(O)c1 [METHYL 3,5-DIHYDROXYBENZOATE]",–,> 256,> 256
